# Experiments:
# [1] = organism: Rattus norvegicus; assay: Percent inhibition of ethynylestradiol-induced uterine weight gain in ovariectomized immature rats; parameters: concentration or dose not given beside the values; conditions: concentration not given here
# [2] = biological target: T1, Estrogen receptor (Rattus norvegicus) (UniProt P06211+Q62986); assay: Estrogenic activity as percent gain in rat uterine weight at 10 mg/kg/day; format: functional, organism-based
# Procedure, shortened: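 Immature female rats were dosed orally once daily on days 28–30 of age at 10 mg/kg, with a vehicle-only control group. At autopsy on day 31, 24 h after the last dose, vaginal opening and vaginal-smear cornification were scored, and the blotted uterus was weighed fresh. Uterine gain was expressed as percent of vehicle control, as mean ± SEM of at least six observations per group.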
# [3] = biological target: T1, Estrogen receptor (Rattus norvegicus); assay: Relative binding affinity for immature rat cytosolic estrogen receptor; format: protein assay
# Procedure, shortened: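 Rat uterine cytosol receptor (20–21-day-old animals, pH 7.4 Tris-EDTA buffer) was incubated in triplicate for 18 h at 4 °C with fixed [3H]-estradiol and graded competitor concentrations, with DMF ≤5% final. Bound ligand was separated with dextran-coated charcoal and counted. Percent bound versus log concentration was plotted, and the 50%-inhibition concentration was compared with that of estradiol to give RBA.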
# [4] = biological target: T1, Estrogen receptor (Rattus norvegicus); assay: Estrogenic activity in rat uterine weight assay; format: functional
# [5] = biological target: T1, Estrogen receptor (Rattus norvegicus)
SMILES,inhibition [1] [%],Gain [2] [%],RBA [3] [%],Weight [4] [mg],Weight [5] [mg]
COc1ccc2c(c1)CCC(C1CC[C@H](OC(C)=O)[C@@]1(C)CC(=O)NCc1ccccc1)C2 (stereo not given in full),14,362,< 0.001,74.4,87.7
CCCNC(=O)C[C@@]1(C)C(C2CCc3cc(OC)ccc3C2)CC[C@@H]1OC(C)=O (stereo not given in full),26.1,6.63,< 0.001,18.7,67.2
COc1ccc2c(c1)CCC(C1CC[C@H](OC(C)=O)[C@@]1(C)CC(=O)Nc1ccccc1)C2 (stereo not given in full),11.5,2.91,< 0.001,18,69
CCCCCNC(=O)C[C@@]1(C)C(C2CCc3cc(OC)ccc3C2)CC[C@@H]1OC(C)=O (stereo not given in full),17.2,35.2,< 0.001,23.7,75.3
COc1ccc(NC(=O)C[C@@]2(C)C(C3CCc4cc(OC)ccc4C3)CC[C@@H]2OC(C)=O)cc1 (stereo not given in full),20.2,282,< 0.001,70.7,77.5
COc1ccc2c(c1)CCC(C1CC[C@H](OC(C)=O)[C@@]1(C)CC(=O)NCCc1ccccc1)C2 (stereo not given in full),6.41,8.57,< 0.001,19,73
CCCCNC(=O)C[C@@]1(C)C(C2CCc3cc(OC)ccc3C2)CC[C@@H]1OC(C)=O (stereo not given in full),22.1,133,< 0.001,40.7,70.9
COc1ccc2c(c1)CCC(C1CC[C@H](OC(C)=O)[C@@]1(C)CC(=O)NCCCc1ccccc1)C2 (stereo not given in full),10,422,< 0.001,74.3,83.6
CCCCCCCCCCCCNC(=O)C[C@@]1(C)C(C2CCc3cc(OC)ccc3C2)CC[C@@H]1OC(C)=O (stereo not given in full),11.7,412,< 0.001,82.4,90
CCCCCCCCNC(=O)C[C@@]1(C)C(C2CCc3cc(OC)ccc3C2)CC[C@@H]1OC(C)=O (stereo not given in full),5.98,441,< 0.001,87,95.9
COc1cccc(NC(=O)C[C@@]2(C)C(C3CCc4cc(OC)ccc4C3)CC[C@@H]2OC(C)=O)c1 (stereo not given in full),15.6,428,< 0.001,84.9,86

# From ChEMBL document CHEMBL1145237, “Amide derivatives of 9,11-seco-estra-1,3,5(10)-trien-11-oic acid as modified orally active estrogen agonists with moderate antagonistic activity” (Bioorg Med Chem Lett, 2005)
